An excerpt weighted towards active compounds, which were near 1.4% of everything screened.
STK33 kinase inh – blocks human STK33 kinase activity. Q9BYT3. purified STK33, MBP phosphorylation, ADP-Glo luminescence. inhibition, % at 10 µM. 320,000 compounds, 0.073% hits;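 active = inhibition at or above 25%, using the most active replicate where run in duplicate; inactive = inhibition below 25%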
GSK3B inh – human GSK3beta kinase inhibition | P49841 | GST-GSK3beta kinase, ADP-Glo luminescence, 60 min; stronger effect = lower value | 300,000 compounds, 0.038% hits | activity score (negative = inhibition), % at 10 µM;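 active = more than half of replicate wells score below -50%, meaning over 50% inhibition versus plate controls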;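 note: 0% = median DMSO wells and -100% = median GW8510 positive control wells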
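test system = GST-tagged human GSK3beta kinase, cell-free | reagent = 25 µM ATP with peptide substrate | dosing = one dose of 10 µM per compound | schedule = 60 min reaction, RT | detection = luminescent ADP-Glo measurement of ADP formed | control set = DMSO neutral wells and GW8510 at 20 µM as positive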
HIV Env fusion – inhibitors of HIV Env-mediated cell fusion; 360,000 compounds, 1.1% hits; AID 651610; inhibition, % at 12.3 µM; HeLa-JRFL Env/CEM21 cell fusion, luciferase;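 active = mean replicate inhibition score of at least 50 and every replicate individually at or above 50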;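 note: 0% = plate neutral controls and 100% = maraviroc near 300 nM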
GSK3A inh – human GSK-3 alpha kinase inhibition; P49840; ADP-Glo luminescence, 60 min; inhibition, % at 10 µM; 320,000 compounds, 0.1% hits;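 active = more than half of replicates show inhibition above 20%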;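 note: GST-tagged GSK-3 alpha with peptide substrate and 25 µM ATP; 0% = DMSO neutral wells and 100% = GW8510 positive control wells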
Target sequence (P49840 whole entry, looked up): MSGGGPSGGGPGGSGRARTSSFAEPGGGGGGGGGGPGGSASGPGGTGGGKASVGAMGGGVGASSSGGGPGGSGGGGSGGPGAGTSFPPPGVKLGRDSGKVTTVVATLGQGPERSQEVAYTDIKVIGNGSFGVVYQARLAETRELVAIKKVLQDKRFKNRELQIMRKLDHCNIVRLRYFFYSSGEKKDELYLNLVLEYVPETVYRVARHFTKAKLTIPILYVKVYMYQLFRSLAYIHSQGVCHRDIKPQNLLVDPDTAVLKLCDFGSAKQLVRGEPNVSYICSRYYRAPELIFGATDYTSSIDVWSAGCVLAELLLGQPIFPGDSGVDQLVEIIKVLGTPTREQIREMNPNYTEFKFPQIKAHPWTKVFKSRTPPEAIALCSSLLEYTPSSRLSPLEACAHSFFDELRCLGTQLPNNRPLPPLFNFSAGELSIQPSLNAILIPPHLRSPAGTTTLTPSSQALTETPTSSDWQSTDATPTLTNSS
GSIS activator – primary screen for activators of insulin secretion dependent on glucose, INS-1E cells, GLuc reporter luminescence. 370,000 compounds, 0.61% hits. INS-1E GLuc reporter insulin secretion, 2-3 h. activation, % at 16.6 µM;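 active = lowest replicate activation of at least 40%, so every replicate reaches that level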;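 note: 0% = median of neutral control wells and 100% = median of IBMX positive control wells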
CDK5 p35 inh – blocks human CDK5/p35 kinase activity; Recombinant CDK5/p35, ADP-Glo luminescence, 60 min; inhibition, % at 10 µM; 330,000 compounds, 0.01% hits; AID 488839;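 active = highest replicate inhibition of at least 50% and at least 75% of replicates reaching 50%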;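 note: plate controls were DMSO neutral control for no effect and GW8510 at 10 µM for full effect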
* = called active by the depositor; ! = not confirmed by another sample; [ ] = remark or other dose.

Results for COc1ccc(CCNC(=O)C(=O)NN=C2CCCCCCC2)cc1OC ?
STK33 kinase inh: 0.2; GSK3B inh: 10.8; HIV Env fusion: 8.8; GSK3A inh: 4.5; GSIS activator: 58.9*; CDK5 p35 inh: 1.6

What do the screens show for `Cc1ccc2[nH]c3c(N4CCc5ccccc5C4)ncnc3c2c1`?
STK33 kinase inh: -1.5; GSK3B inh: 0.9; HIV Env fusion: 81.3*; GSK3A inh: -0.2; CDK5 p35 inh: -1.5

Results for C[C@H](CO)N1C[C@H](C)[C@@H](CN(C)CC2CCCCC2)Oc2c(NS(=O)(=O)c3ccc(Cl)cc3)cccc2C1=O ?
HIV Env fusion: 7.9[16.7 µM]; GSIS activator: 0.5

How did CCS(=O)(=O)c1ncc(Cl)c(C(=O)Nc2ccc(C)cc2)n1 do in these assays?
STK33 kinase inh: -0.9; GSK3B inh: 1.2; HIV Env fusion: 16.6; GSK3A inh: -0.2; GSIS activator: 62.7*; CDK5 p35 inh: 1.4

What do the screens show for `COCCCNC(=S)Nc1cc2oc3ccccc3c2cc1OC`?
STK33 kinase inh: -0.4; GSK3B inh: 3.1; HIV Env fusion: 67.6*; GSK3A inh: 0.2; GSIS activator: -5.7; CDK5 p35 inh: 1.4

How did CCCNC(=O)N[C@@H]1CC[C@@H](CC(=O)NCCc2ccccc2)O[C@H]1CO do in these assays?
HIV Env fusion: 3.5[16.7 µM]; GSIS activator: 0.3

Results for CN(C)/C=N/c1c(C#N)cnn1-c1ncnc2sc(-c3ccccc3)cc12 ?
STK33 kinase inh: -0.5; GSK3B inh: -1.2; GSK3A inh: -0.3; GSIS activator: 73.8*; CDK5 p35 inh: -0.6

What do the screens show for `Cc1cc2c3c(c1)C(C)CC(C)(C)N3C(=O)C2=O` (configuration not stated)?
STK33 kinase inh: 0.1; GSK3B inh: -0.5; HIV Env fusion: 1.1; GSK3A inh: -4.8; GSIS activator: 5.8; CDK5 p35 inh: -1.6

Results for COC(=O)[C@@H]1[C@@H](CO)[C@@H]2Cn3c(ccc(-c4ccncc4)c3=O)[C@@H]2N1CC1CCCC1 ?
GSIS activator: -4.0

Results for COc1cc2c(O)c3c(c(-c4ccc5c(c4)OCO5)c2cc1OC)C(=O)OC3 ?
STK33 kinase inh: 0.9; GSK3B inh: -34.5; HIV Env fusion: 63.2*; GSK3A inh: 46.3; CDK5 p35 inh: -0.1

How did Cc1ccc2c(c1)CCCN2C(=O)c1ccc2c(c1)OCO2 do in these assays?
STK33 kinase inh: 0.7; GSK3B inh: -1.4; GSK3A inh: -1.7; GSIS activator: 53.7*; CDK5 p35 inh: 0.9

Results for C[C@H](CO)N1C[C@H](C)[C@@H](CN(C)C(=O)c2ccncc2)OCCCC[C@H](C)Oc2ccc(NS(=O)(=O)c3ccc(F)cc3)cc2C1=O ?
HIV Env fusion: 19.4[16.7 µM]; GSIS activator: -6.3

Results for C=C[C@@H]1c2ccccc2N(S(=O)(=O)c2ccc(C)cc2)[C@H](c2ccc(C(F)(F)F)cc2)C1(C#N)C#N ?
STK33 kinase inh: -0.2; HIV Env fusion: 55.6*; GSK3A inh: -3.0; GSIS activator: 4.7; CDK5 p35 inh: -3.2

Results for CO[C@@H]1CN(C)C(=O)c2cc(NS(=O)(=O)c3cccc(F)c3)ccc2OC[C@H](C)NC[C@@H]1C ?
HIV Env fusion: 5.2[16.7 µM]; GSIS activator: -7.6

How did COc1ccccc1-n1c(C)nnc1SCC(=O)Nc1cc(C)cc(C)c1 do in these assays?
STK33 kinase inh: 0.4; GSK3B inh: 1.8; HIV Env fusion: 55.6*; GSK3A inh: 0.3; CDK5 p35 inh: -0.7

What do the screens show for `CCN=C1S/C(=C/c2ccc(-c3ccc(Cl)cc3C(=O)O)o2)C(=O)N1CC`?
STK33 kinase inh: 2.5; GSK3B inh: -1.0; HIV Env fusion: 11.8; GSK3A inh: 42.8; GSIS activator: 87.6*; CDK5 p35 inh: 0.7

How did C[C@@H]1CN([C@H](C)CO)S(=O)(=O)c2ccc(C#CCN(C)C)cc2O[C@H]1CN(C)C(=O)Nc1ccccc1F do in these assays?
HIV Env fusion: -32.0[16.7 µM]; GSIS activator: 6.4

How did CC(C)C[C@H]1CNC(=S)N1CC1CCCN1C[C@H](Cc1ccccc1)N1C[C@H](Cc2ccc(O)cc2)N(CC2CCCCC2)C1=S (some centres not stated) do in these assays?
HIV Env fusion: -89.5; GSIS activator: 26.0; CDK5 p35 inh: -0.1

What do the screens show for `NS(=O)(=O)c1ccc(CCNc2nc3c(-c4cccc(F)c4)nnn3c3ccccc23)cc1`?
STK33 kinase inh: -1.2; GSK3B inh: 1.5; HIV Env fusion: -217.4; GSK3A inh: -4.1; GSIS activator: 59.1*; CDK5 p35 inh: 0.1

Assay outcomes as filed in PubChem.
